In ChEMBL document CHEMBL1154908, “Structure-activity relationships studies in a series of N,N-bis(alkanol)amine aryl esters as P-glycoprotein (Pgp) dependent multidrug resistance (MDR) inhibitors” (J Med Chem, 2010):

What was measured:
[1] = target: T1, ATP-dependent translocase ABCB1 (Homo sapiens, UniProt P08183); test: Inhibition of P-glycoprotein-mediated multidrug resistance in human doxorubicin-resistant K562 cells assessed as maximal increase in nuclear concentration of pirarubicin by spectrofluorimetry relative to sensitive K562 cells; assay type: cell-based
How it was run: (§1)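 Pirarubicin uptake was measured in doxorubicin-resistant K562/DOX cells, which overexpress only Pgp, by continuous spectrofluorometry (excitation 480 nm, emission 590 nm) after incubation. R is the fold increase in nuclear pirarubicin with inhibitor, from 0 (no inhibitor) to 1 (equal to sensitive cells). Rmax is the maximal attainable R. Reported concentrations are those giving R = 0.2 or R = 0.5.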

[2] = target: T1, ATP-dependent translocase ABCB1; test: Inhibition of P-glycoprotein-mediated multidrug resistance in human doxorubicin-resistant K562 cells assessed as drug level causing 50% increase in nuclear concentration of pirarubicin by spectrofluorimetry; assay type: cell-based; conditions: read-out: INH; how it was run: as §1
K562 [3] = test: Growth inhibition in doxorubicin-resistant human K562 cells overexpressing Pgp at 3 uM after 72 hrs by MTT assay; assay type: functional; conditions: K562, 72 h, read-out: GI
K562 [4] = test: Growth inhibition in doxorubicin-resistant human K562 cells overexpressing Pgp at 1 uM after 72 hrs by MTT assay; assay type: functional; conditions: K562, 72 h, read-out: GI
K562 [5] = test: Growth inhibition in human K562 cells at 3 uM after 72 hrs by MTT assay; assay type: functional; conditions: K562, 72 h, read-out: GI
K562 [6] = test: Growth inhibition in human K562 cells at 1 uM after 72 hrs by MTT assay; assay type: functional; conditions: K562, 72 h, read-out: GI
[7] = target: T1, ATP-dependent translocase ABCB1; test: Inhibition of P-glycoprotein-mediated multidrug resistance in human doxorubicin-resistant K562 cells assessed as drug level causing 20% increase in nuclear concentration of pirarubicin by spectrofluorimetry; assay type: cell-based; how it was run: as §1

T1 sequence (P08183 whole entry): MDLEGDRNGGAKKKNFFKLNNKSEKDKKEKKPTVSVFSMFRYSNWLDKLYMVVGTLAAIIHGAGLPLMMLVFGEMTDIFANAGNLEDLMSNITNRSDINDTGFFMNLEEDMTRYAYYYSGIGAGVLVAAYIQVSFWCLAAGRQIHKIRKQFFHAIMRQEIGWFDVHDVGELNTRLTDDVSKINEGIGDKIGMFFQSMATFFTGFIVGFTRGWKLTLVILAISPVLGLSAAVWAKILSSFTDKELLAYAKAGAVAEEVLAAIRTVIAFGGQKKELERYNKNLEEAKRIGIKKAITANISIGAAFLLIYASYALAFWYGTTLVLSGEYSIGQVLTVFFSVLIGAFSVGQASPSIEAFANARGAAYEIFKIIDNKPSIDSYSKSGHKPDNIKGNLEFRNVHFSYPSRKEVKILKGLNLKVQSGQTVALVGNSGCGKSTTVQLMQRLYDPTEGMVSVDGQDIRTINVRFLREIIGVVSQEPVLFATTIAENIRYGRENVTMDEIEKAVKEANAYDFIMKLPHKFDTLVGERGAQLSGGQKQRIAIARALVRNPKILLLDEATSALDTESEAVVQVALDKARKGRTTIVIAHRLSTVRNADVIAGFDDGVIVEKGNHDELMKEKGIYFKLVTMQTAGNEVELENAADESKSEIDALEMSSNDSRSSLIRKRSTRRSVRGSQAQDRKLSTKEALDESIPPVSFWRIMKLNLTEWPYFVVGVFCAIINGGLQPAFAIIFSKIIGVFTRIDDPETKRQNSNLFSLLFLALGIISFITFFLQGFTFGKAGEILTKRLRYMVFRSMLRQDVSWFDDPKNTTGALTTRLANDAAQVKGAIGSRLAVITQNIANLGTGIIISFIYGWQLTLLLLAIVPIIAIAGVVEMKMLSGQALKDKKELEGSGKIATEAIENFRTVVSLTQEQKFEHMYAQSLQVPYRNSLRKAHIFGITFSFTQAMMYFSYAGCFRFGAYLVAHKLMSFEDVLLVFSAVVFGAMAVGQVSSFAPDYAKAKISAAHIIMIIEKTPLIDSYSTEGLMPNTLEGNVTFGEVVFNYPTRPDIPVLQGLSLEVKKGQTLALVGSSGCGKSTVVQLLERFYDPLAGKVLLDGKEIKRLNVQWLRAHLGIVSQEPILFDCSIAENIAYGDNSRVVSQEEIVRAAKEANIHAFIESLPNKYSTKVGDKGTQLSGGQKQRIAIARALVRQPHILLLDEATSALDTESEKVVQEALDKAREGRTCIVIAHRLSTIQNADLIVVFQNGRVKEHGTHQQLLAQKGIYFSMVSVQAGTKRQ

fold change (FC) [1]	IC50 [2] [nM]	INH [7] [µM]	Compound	inhibition of growth at 3 µM (K562 [3]) [%]	inhibition of growth at 1 µM (K562 [4]) [%]	inhibition of growth at 3 µM (K562 [5]) [%]	inhibition of growth at 1 µM (K562 [6]) [%]
0.93	250	–	COc1cc(/C=C/C(=O)OCCCN(C)CCCOC(=O)/C=C/c2c3ccccc3cc3ccccc23)cc(OC)c1OC	–	–	–	–
–	–	–	COc1ccc(CCN(C)CCCC(C#N)(c2ccc(OC)c(OC)c2)C(C)C)cc1OC (centres undefined) [VERAPAMIL]	≤ 10	≤ 10	≤ 10	≤ 10
0.73	230	–	COc1cc(/C=C/C(=O)OCCCN(C)CCCOC(=O)CN2C(=O)C3C4c5ccccc5C(c5ccccc54)C3C2=O)cc(OC)c1OC (centres undefined)	–	–	–	–
0.5	400	–	COc1ccc(C(C(=O)OCCCCCN(C)CCCCCOC(=O)/C=C/c2cc(OC)c(OC)c(OC)c2)c2ccc(OC)cc2)cc1	–	–	–	–
0.85	240	–	COc1cc(/C=C/C(=O)OCCCN(C)CCCOC(=O)/C=C/c2ccc(-c3ccccc3)cc2)cc(OC)c1OC	≤ 10	≤ 10	≤ 10	≤ 10
0.77	260	–	COc1cc(/C=C/C(=O)OCCCN(C)CCCOC(=O)C(c2ccccc2)c2ccccc2)cc(OC)c1OC	≤ 10	≤ 10	≤ 10	≤ 10
0.28	–	0.5	COc1cc(/C=C/C(=O)OCCCCCN(C)CCCCCOC(=O)C=C(c2ccccc2)c2ccccc2)cc(OC)c1OC	–	–	–	–
1	170	–	COc1ccc(/C=C/C(=O)OCCCCCN(C)CCCCCOC(=O)c2c3ccccc3cc3ccccc23)cc1OC	≤ 10	≤ 10	≤ 10	≤ 10
0.79	80	–	COc1ccc(C(C(=O)OCCCN(C)CCCOC(=O)/C=C/c2cc(OC)c(OC)c(OC)c2)c2ccc(OC)cc2)cc1	≤ 10	≤ 10	≤ 10	≤ 10
0.63	3700	–	COc1cc2c(cc1OC)CN(CCC(=O)OCCCN(C)CCCOC(=O)/C=C/c1cc(OC)c(OC)c(OC)c1)CC2	–	–	–	–
0.66	160	–	COc1cc(/C=C/C(=O)OCCCN(C)CCCOC(=O)C=C(c2ccccc2)c2ccccc2)cc(OC)c1OC	20	≤ 10	20	20
0.34	–	0.7	COc1ccc(/C=C/C(=O)OCCCN(C)CCCOC(=O)c2cc(OC)c(OC)c(OC)c2)cc1OC	–	–	–	–
0.77	220	–	COc1cc(/C=C/C(=O)OCCCN(C)CCCOC(=O)c2ccc(-c3ccccc3)cc2)cc(OC)c1OC	–	–	–	–
0.63	390	–	COc1cc(/C=C/C(=O)OCCCN(C)CCCOC(=O)CCN2C(=O)C3C4c5ccccc5C(c5ccccc54)C3C2=O)cc(OC)c1OC (centres undefined)	–	–	–	–
0.5	–	1.4	COc1ccc(/C=C/C(=O)OCCCN(C)CCCOC(=O)/C=C/c2cc(OC)c(OC)c(OC)c2)cc1OC	–	–	–	–
0.7	640	–	COc1ccc(/C=C/C(=O)OCCCCCN(C)CCCCCOC(=O)c2cc(OC)c(OC)c(OC)c2)cc1OC	–	–	–	–
0.98	410	–	COc1ccc(/C=C/C(=O)OCCCN(C)CCCOC(=O)c2c3ccccc3c(Cl)c3ccccc23)cc1OC	–	–	–	–
0.4	–	0.36	COc1cc(/C=C/C(=O)OCCCCCN(C)CCCCCOC(=O)/C=C/c2ccc(-c3ccccc3)cc2)cc(OC)c1OC	–	–	–	–
0.57	190	–	COc1ccc(/C=C/C(=O)OCCCN(C)CCCOC(=O)c2c3ccccc3cc3ccccc23)cc1OC	–	–	–	–
0.92	800	–	COc1cc(/C=C/C(=O)OCCCNCCCOC(=O)/C=C/c2c3ccccc3cc3ccccc23)cc(OC)c1OC	–	–	–	–
0.7	50	–	COc1ccc(C(C#N)(CCCNCc2c3ccccc3cc3ccccc23)C(C)C)cc1OC (centres undefined)	–	–	–	–
